Only some compounds are listed: those with a hit (about 1.8% of all), similar ones and a draw of the others.
A3G deaminase – blocks human APOBEC3G single-stranded DNA deamination. AID 493012. recombinant A3G, ssDNA deamination FAM/TAMRA fluorescence. Q9HC16. inhibition, % at 20 µM. hit rate 0.28% among 330,000;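 active = inhibition of at least 40% at 20 µM, with no more than 30% in the related APOBEC3A deaminase screen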;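 also: plate controls were DMSO wells with A3G for no effect and wells lacking A3G enzyme for full effect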
Target sequence (Q9HC16 whole entry, looked up): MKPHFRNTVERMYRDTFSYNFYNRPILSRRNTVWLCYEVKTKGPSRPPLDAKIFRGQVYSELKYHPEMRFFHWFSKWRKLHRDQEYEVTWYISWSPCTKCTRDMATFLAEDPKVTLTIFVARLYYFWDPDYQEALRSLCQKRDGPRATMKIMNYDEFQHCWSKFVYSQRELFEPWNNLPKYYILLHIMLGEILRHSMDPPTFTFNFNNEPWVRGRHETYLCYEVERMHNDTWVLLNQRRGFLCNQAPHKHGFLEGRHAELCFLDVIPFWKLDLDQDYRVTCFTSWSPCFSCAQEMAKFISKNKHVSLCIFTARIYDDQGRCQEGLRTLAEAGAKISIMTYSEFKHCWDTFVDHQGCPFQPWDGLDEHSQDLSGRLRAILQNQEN
TbMetRS inhib – blocks T. brucei methionyl-tRNA synthetase activity; AID 624268; hit rate 0.4% among 360,000; purified T. brucei MetRS, ATP depletion, Kinase-Glo luminescence; inhibition, % at 11.9 µM;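 active = inhibition above a per-plate cutoff of the control wells' mean inhibition plus 3 SD, cut at about 5.5% in these data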;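 also: 0% = DMSO wells median and 100% = median of wells with control inhibitor compound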
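assay system = parasite MetRS enzyme | timing = 15 min preincubation, 2 h reaction, all 25 °C | evaluation = percent inhibition relative to median high and low control wells | medium = HEPES buffer containing pyrophosphatase, BSA, spermine, DTT | compound = single dose, 11.9 µM final nominal, 0.9% final DMSO | detection = Kinase-Glo luminescence, ATP depletion format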
APOBEC3A inh – human APOBEC3A DNA deaminase inhibition; inhibition, % at 20 µM; hit rate 0.41% among 330,000; recombinant A3A, FAM/TAMRA ssDNA deamination fluorescence; P31941;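 active = at least 40% inhibition at 20 µM here, with at most 30% in a related deaminase screen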;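 also: plate controls were A3A with DMSO for no effect and wells lacking A3A enzyme for full effect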
p-CIP stab down – lowers stability of the mouse p/CIP coactivator protein. Q05BA5. F442A p/CIP-EGFP cells, EGFP fluorescence, 16 h. decrease of EGFP signal, % at 10 µM. hit rate 0.01% among 290,000. AID 1984;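 active = EGFP signal decrease of at least 30% at 10 µM or well 3 SD below plate mean, unless failing retest; inactive = the rest, including hits failing retest or dose response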
PHOSPHO1 inh – blocks human PHOSPHO1 phosphatase activity; Q8TCT1; recombinant PHOSPHO1, absorbance phosphatase assay; inhibition, % at 13.3 µM; hit rate 1.1% among 290,000; AID 1565; in the data active = inhibition above about 60%
An asterisk follows results filed as active; nt = no result shown.

SMILES | A3G deaminase | TbMetRS inhib | APOBEC3A inh | p-CIP stab down | PHOSPHO1 inh
CCOC(=O)C1=C(c2ccccc2)NC(=O)NC1c1cccc(OC)c1OC (stereo not given) | 0 | -1 | 1 | nt | nt
COc1ccc(NC(=O)COC(=O)CCCOc2ccc(Cl)cc2Cl)cc1Cl | -5 | 1 | -6 | -3 | 9
CCOC(=O)C1CCN(C(=O)CCc2ccc(S(=O)(=O)NCC(C)C)cc2)CC1 | -4 | -1 | 0 | -2 | 60*
[O-]/C(=C(\C(=S)Nc1cccc2ccccc12)[n+]1ccccc1)c1ccc2c(c1)OCCO2 | -6 | 0 | -4 | 1 | 85*
CS/C(=N\S(=O)(=O)c1cccs1)NC(=O)CSc1nc2ccccc2s1 | 24 | 0 | 0 | 0 | 100*
CC1=NN(C(N)=S)C(=O)C1N=Nc1ccccc1C(=O)O (stereo not given) | -5 | -1 | 2 | -2 | 62*
Cc1[nH]c2ccccc2c1NC(=O)CN1CCN(Cc2ccc3c(c2)OCO3)CC1 | nt | nt | nt | -13 | 97*
CCOC(=O)c1sc2nc(C3CC3)cc(-c3ccc(OC)cc3)c2c1N | 0 | 0 | -9 | -2 | 74*
Cc1cc(C(=O)OCC(=O)N2CCc3ccccc32)ccc1[N+](=O)[O-] | -3 | 0 | 1 | nt | nt
CCS(=O)(=O)N1CCN(Cc2c[nH]c3ccccc23)CC1 | -13 | 1 | -5 | 7 | 16
COc1ccc(Cn2nnnc2C(CC(C)C)N2CCC(C(N)=O)CC2)cc1 (stereo not given) | -3 | 1 | -2 | -16 | 66*
O=C(CSc1nc2cc(Cl)ccc2s1)c1cc2ccccc2o1 | -6 | 0 | -1 | -14 | 102*
CC(C(=O)NC1CCCCC1)N1CCN(C)CC1 (stereo not given) | -4 | 0 | -1 | -12 | 5
COc1cccc(Nc2nnc(SCC(=O)Nc3sccc3C(N)=O)s2)c1 | -7 | -1 | -1 | -14 | 62*
Cc1nc(C(F)(F)F)ccc1C(=O)N1CCC1(C)C(=O)Nc1ccc2c(c1)OCO2 (stereo not given) | nt | 0 | nt | nt | nt
COc1ccc(N2CCC(CNC(=O)Nc3cccc(OC)c3)C2)cc1 (stereo not given) | 5 | 0 | 1 | -2 | 51
COc1cc(C(=O)Nc2nc(C)c(Cc3ccc4c(c3)OCO4)s2)cc(OC)c1OC | 21 | 0 | -3 | -4 | 74*
CCOC(=O)C(N=Nc1nn[nH]n1)C(C)=O (stereo not given) | nt | 0 | nt | nt | nt
C=CCn1c(=O)/c(=C\c2ccccn2)s/c1=C(/C#N)C(=O)NCC1CCCO1 (stereo not given) | 0 | 0 | 0 | 0 | -79
COc1ccc(Nc2nnc(SCc3cc([N+](=O)[O-])cc4c3OCOC4)s2)cc1 | -5 | -1 | 0 | -9 | 78*
CCSc1nc2sc3c(c2c(=O)n1C1CCCCC1)CCN(C)C3 | nt | -1 | nt | -25 | 60*
O=C(CN1CCN(Cc2ccc3c(c2)OCO3)CC1)Nc1ccc2[nH]c(=O)[nH]c2c1 | 1 | 0 | 1 | nt | nt
COC(=O)c1ccc(CSc2nnc(Nc3ccc(OC)cc3)s2)o1 | 0 | 2 | 0 | -3 | 71*
C=CCN(C(=O)Cn1c(C(=O)OC)cc2oc(C)cc21)c1ccccc1 | 5 | 1 | 2 | -4 | 74*
COc1ccc(C(=O)NCCn2cc(SCC(=O)NCc3ccco3)c3ccccc32)cc1 | -9 | 0 | -3 | 1 | 62*
SMILES | A3G deaminase | TbMetRS inhib | APOBEC3A inh | p-CIP stab down | PHOSPHO1 inh
CCCOc1ccc2nc(C)c(CCC)c(SC(=N)N)c2c1 | 2 | -1 | -1 | -2 | 67*
Cc1cc(C(=O)O)ccc1-n1c(C)cc(/C=C(/C#N)C(=O)Nc2ccccc2)c1C | 11 | -1 | 9 | 2 | 20
Cc1c(NC(=S)N/C(=N/S(=O)(=O)c2ccc(Cl)cc2)c2ccccc2)c(=O)n(-c2ccccc2)n1C | -5 | 0 | 0 | -5 | 83*
CCn1c(SCC(=O)c2ccccc2)nnc1-c1cnccn1 | -4 | -1 | -3 | -9 | 7
CCC1CCC2(CC1)NC(CO)(CO)CO2 (stereo not given) | 4 | 0 | 4 | -4 | 13
COc1ccccc1N1CCN(C(=O)CSc2ncccc2-c2nc3ccccc3[nH]2)CC1 | -2 | 1 | 1 | -4 | 98*
CC(C)(C)C1=CC=C(C(C)(C)C)C(=O)C1=O | 4 | nt | 3 | -5 | 67*

High-throughput results deposited in PubChem by several laboratories.
